The values below come from ChEMBL document CHEMBL1127316, “Piperidinyltetralin sigma ligands” (J Med Chem, 1994).

The subject of experiment [1] is Mus musculus. As to the kind of experiment: Inhibition of mescaline effects in mice following p.o. administration. The settings on record: po. Type of experiment: functional. An outline of the steps:
(§1)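 In mice, antagonism of mescaline-induced effects was tested after oral administration. Potency is an ED50 in mg/kg, calculated as free base weight.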

Experiment [2] concerns Mus musculus. Put plainly: Antimescaline activity in the mouse (administered po). It counts as functional. An outline of the steps: as §1
Experiment [3] relates to Mus musculus. Put plainly: Ability to block the aggressive behavior caused by prolonged isolation in mouse (administered po). Type of experiment: functional. An outline of the steps:
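Mice were made aggressive by prolonged isolation. The compound was given orally, and blockade of the aggressive behavior was scored. ED50 is in mg/kg, expressed as free base weight.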

In experiment [4] the test system is Rattus norvegicus. Put plainly: In vivo antagonism of compound determined by the ability to inhibit 5-HTP-induced head twitch in rat (administered po). Type of experiment: functional. An outline of the steps: (§2)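 In rats, head twitches were induced with 5-hydroxytryptophan as an in vivo read-out of 5HT2 antagonism. The compound was dosed po, and inhibition of twitching gave an ED50 (mg/kg, free base weight).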

Experiment [5] deals with Rattus norvegicus. As to the kind of experiment: In vivo activity of 5-HTP-induced head twitch in rat as a measure of 5-HT2 antagonism. Type of experiment: functional. An outline of the steps: as §2
The species entered for experiment [6] is Mus musculus. As to the kind of experiment: Ability to block the aggressive behavior caused by prolonged isolation in mouse. Type of experiment: functional. An outline of the steps: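 Mice made aggressive by prolonged isolation; compounds dosed orally (po); blocking of aggressive behaviour scored and ED50 derived in mg/kg, expressed as free base weight; values averaged from three measurements, some single measurements.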

For experiment [7], the system named is Rattus norvegicus. As to the kind of experiment: In vivo 5-HT2 antagonism of 5-HTP-induced head twitch in rat. It counts as functional. An outline of the steps: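 Rats given 5-hydroxytryptophan (5HTP) to induce head twitches, a read-out of in vivo 5HT2 antagonism; compounds given orally (po); ED50 in mg/kg as free base weight; values averaged from three measurements, some single measurements.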

Experiment [8] has as its target Sigma non-opioid intracellular receptor 1 (Cavia porcellus) (UniProt Q60492). As to the kind of experiment: Binding affinity for sigma receptor of guinea pig whole brain using [3H]-SKF- 100047 radioligand.

Molecules are shown by their SMILES. pKi: −log10 of the molar value.

Sequence of Sigma non-opioid intracellular receptor 1 (Cavia porcellus) (Q60492 whole entry, looked up): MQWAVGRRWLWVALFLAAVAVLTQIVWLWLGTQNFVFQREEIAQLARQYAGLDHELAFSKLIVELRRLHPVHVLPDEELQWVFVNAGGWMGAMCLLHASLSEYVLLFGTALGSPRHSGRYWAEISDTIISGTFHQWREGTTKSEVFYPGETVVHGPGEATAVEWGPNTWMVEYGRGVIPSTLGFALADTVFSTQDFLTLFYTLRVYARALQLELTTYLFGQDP

`O=C(O)/C=C/C(=O)O.O=C1c2c(F)cc(F)cc2CCC12CCN(CCc1ccccc1)CC2` gave an ED50 in experiment [1] of more than 10 mg/kg. The compound `O=C1c2ccc(F)cc2CCC1C1CCN(Cc2ccccc2)CC1` (configuration not stated) displayed an ED50 in experiment [1] of more than 10 mg/kg. `OC1CCc2ccccc2C12CCN(CCc1ccccc1)CC2` (configuration not stated) yielded an ED50 in experiment [1] of more than 30 mg/kg. Compound `O=C1c2ccc(Cl)cc2CCC12CCN(CCc1ccccc1)CC2` came in with an ED50 in experiment [1] of 10 mg/kg. In turn, `O=C(O)CC(O)C(=O)O.O=C1c2ccccc2CCC12CCN(Cc1ccc(C(F)(F)F)cc1)CC2` showed an ED50 in experiment [2] of more than 10 mg/kg.

As to `O=C(O)CC(O)C(=O)O.O=C1c2ccccc2CCC12CCN(Cc1ccc3ccccc3c1)CC2`, the ED50 in experiment [1] is more than 10 mg/kg. `Cc1ccc(CN2CCC(C3CCc4ccccc4C3=O)CC2)cc1.O` (configuration not stated) yielded an ED50 in experiment [1] of more than 10 mg/kg. In experiment [2], `CC(C)(C)c1ccc(CN2CCC(C3CCc4ccccc4C3=O)CC2)cc1` (configuration not stated) returned an ED50 of more than 10 mg/kg.

Regarding `c1ccc(CN2CCC3(CCCc4ccccc43)CC2)cc1`, the ED50 in experiment [3], in experiment [2] and in experiment [4] was more than 30 mg/kg in each case. Compound `COc1ccc2c(c1)CCC(C1CCN(CCc3ccccc3)CC1)C2=O` (configuration not stated) displayed an ED50 in experiment [1] of 6.5 mg/kg.

In turn, `O=C1CCc2ccccc2C12CCN(CCc1ccccc1)CC2` returned a 50% effective dose (ED50) in experiment [1] of more than 30 mg/kg. Regarding `O=C1c2ccc(F)cc2CCC1C1CCN(CCc2ccccc2)CC1` (configuration not stated), it took a dose of 1.9 mg/kg to reach the 50% effect level in experiment [2] (ED50). Consider `Br.O=C1c2ccccc2CCC1C1CCN(CCc2ccccc2)CC1` (configuration not stated), for which the ED50 in experiment [2] worked out at 6.4 mg/kg. This ED50 lies about 3.4-fold higher than the previous one. As to `Br.CC(C1CC1)N1CCC(C2CCc3ccccc3C2=O)CC1` (configuration not stated), the ED50 in experiment [2] was more than 30 mg/kg. In the case of `CC(C)(C)c1ccc(CN2CCC3(CCc4ccccc4C3=O)CC2)cc1.Cl`, in experiment [1], the ED50 was more than 10 mg/kg.

Consider `COc1ccc(CN2CCC3(CCc4ccccc4C3=O)CC2)cc1.Cl`, for which the ED50 in experiment [2] was more than 10 mg/kg.

Take `Cl.OC1c2ccccc2CCC12CCN(CCc1ccccc1)CC2` (configuration not stated): the median effective dose (ED50) in experiment [1] was determined as 0.064 mg/kg; in experiment [5] it was 0.07 mg/kg; in experiment [6], 10 mg/kg.

Take `CN1CCC2(CCc3ccccc3C2=O)CC1.Cl`: the ED50 in experiment [1] is more than 10 mg/kg. As to `Br.O=C1c2ccccc2CCC1C1CCN(CC2CC2)CC1` (configuration not stated), the ED50 in experiment [1] is more than 10 mg/kg.

For `Br.O=C(CC1CCN(CC2CC2)CC1)c1ccc(F)cc1`, the ED50 in experiment [7] turned out to be 1.8 mg/kg; in experiment [6], 1.9 mg/kg; in experiment [2], 0.35 mg/kg. The compound further showed a pKi in experiment [8] of 8.00. Take `Cl.O=C1c2cccc(F)c2CCC1C1CCN(CCc2ccccc2)CC1` (configuration not stated): in experiment [1], it took a dose of 6.8 mg/kg to reach the 50% effect level (ED50). Turning to `Cl.O=C1c2ccccc2CCC12CCN(Cc1ccc([N+](=O)[O-])cc1)CC2`, the ED50 in experiment [1] was more than 10 mg/kg.

The compound `Cl.O=C1c2ccccc2CCC1C1CCN(Cc2ccccc2)CC1` (configuration not stated) yielded an ED50 in experiment [1] of 4.5 mg/kg.

The compound `Cl.O=C1c2ccc(Cl)cc2CCC1C1CCN(CCc2ccccc2)CC1` (configuration not stated) had a 50% effective dose (ED50) in experiment [1] of 5.4 mg/kg.

Consider `Cl.O=C1c2ccccc2CCC12CCN(Cc1ccc(F)cc1)CC2`, for which the ED50 in experiment [2] is more than 10 mg/kg. On to `Cl.O=C1c2ccccc2CCC1C1CCN(Cc2ccc(F)cc2)CC1` (configuration not stated), for which the 50% effect level in experiment [2] (ED50) was put at a dose of 10 mg/kg. Take `Cl.O=C1c2ccccc2CCC1C1CCN(Cc2ccc(C(F)(F)F)cc2)CC1` (configuration not stated): the ED50 in experiment [2] is more than 10 mg/kg.

Regarding `Cl.O=C(CCCN1CCC2(CCc3ccccc3C2=O)CC1)c1ccc(F)cc1`, the ED50 in experiment [1] is 0.65 mg/kg. `Cl.O=C1c2ccccc2CCC12CCN(CC1CCCCC1)CC2` had an ED50 in experiment [1] of more than 10 mg/kg. As for `Cl.O=C1c2ccccc2CCC12CCN(CCc1ccccc1)CC2`, the median effective dose (ED50) in experiment [1] is 10 mg/kg; in experiment [7], 10 mg/kg; in experiment [6], 30 mg/kg. Turning to `Cl.O=C1c2ccccc2CCC12CCN(Cc1ccccc1)CC2`, the median effective dose (ED50) in experiment [1] was more than 10 mg/kg. With `C[C@@H]1CN(CCCn2c3ccccc3c3ccccc32)C[C@H](C)N1` [RIMCAZOLE], the results for the ED50 in experiment [6] and in experiment [2] were 48 mg/kg and 22 mg/kg, respectively.

A word on the ED50: it is the dose at which the effect has come halfway, by size or by number of responders. A higher ED50 goes with weaker potency. Usually pKi stands for −log10 of the Ki, conventionally taken in molar units. Low readings indicate a high Ki, high ones a low Ki.
